We go through 22 compounds from ChEMBL document CHEMBL1138840, “Discovery of positive allosteric modulators for the metabotropic glutamate receptor subtype 5 from a series of N-(1,3-diphenyl-1H- pyrazol-5-yl)benzamides that potentiate receptor function in vivo” (J Med Chem, 2004).

Experiment [1] concerns the target Metabotropic glutamate receptor 5 (Rattus norvegicus) (UniProt P31424). Put plainly: Fold potentiation towards rat metabotropic glutamate receptor 5. The experiment is classed as functional. The method, boiled down: (§1)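 FLIPR calcium assay in CHO cells transfected with human or rat mGluR5. Compound added with a low glutamate concentration (300 nM), measuring increase in response; compound alone (up to 100 µM) checked for agonist activity.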

The target in experiment [2] is T1, Metabotropic glutamate receptor 5 (Homo sapiens, UniProt P41594). Put plainly: Fold potentiation in CHO cells overexpressing human metabotropic glutamate receptor 5. The class given is functional, cell-based. The method, boiled down:
as §1
Target sequence in this assay (P41594 21-1212 limits assumed): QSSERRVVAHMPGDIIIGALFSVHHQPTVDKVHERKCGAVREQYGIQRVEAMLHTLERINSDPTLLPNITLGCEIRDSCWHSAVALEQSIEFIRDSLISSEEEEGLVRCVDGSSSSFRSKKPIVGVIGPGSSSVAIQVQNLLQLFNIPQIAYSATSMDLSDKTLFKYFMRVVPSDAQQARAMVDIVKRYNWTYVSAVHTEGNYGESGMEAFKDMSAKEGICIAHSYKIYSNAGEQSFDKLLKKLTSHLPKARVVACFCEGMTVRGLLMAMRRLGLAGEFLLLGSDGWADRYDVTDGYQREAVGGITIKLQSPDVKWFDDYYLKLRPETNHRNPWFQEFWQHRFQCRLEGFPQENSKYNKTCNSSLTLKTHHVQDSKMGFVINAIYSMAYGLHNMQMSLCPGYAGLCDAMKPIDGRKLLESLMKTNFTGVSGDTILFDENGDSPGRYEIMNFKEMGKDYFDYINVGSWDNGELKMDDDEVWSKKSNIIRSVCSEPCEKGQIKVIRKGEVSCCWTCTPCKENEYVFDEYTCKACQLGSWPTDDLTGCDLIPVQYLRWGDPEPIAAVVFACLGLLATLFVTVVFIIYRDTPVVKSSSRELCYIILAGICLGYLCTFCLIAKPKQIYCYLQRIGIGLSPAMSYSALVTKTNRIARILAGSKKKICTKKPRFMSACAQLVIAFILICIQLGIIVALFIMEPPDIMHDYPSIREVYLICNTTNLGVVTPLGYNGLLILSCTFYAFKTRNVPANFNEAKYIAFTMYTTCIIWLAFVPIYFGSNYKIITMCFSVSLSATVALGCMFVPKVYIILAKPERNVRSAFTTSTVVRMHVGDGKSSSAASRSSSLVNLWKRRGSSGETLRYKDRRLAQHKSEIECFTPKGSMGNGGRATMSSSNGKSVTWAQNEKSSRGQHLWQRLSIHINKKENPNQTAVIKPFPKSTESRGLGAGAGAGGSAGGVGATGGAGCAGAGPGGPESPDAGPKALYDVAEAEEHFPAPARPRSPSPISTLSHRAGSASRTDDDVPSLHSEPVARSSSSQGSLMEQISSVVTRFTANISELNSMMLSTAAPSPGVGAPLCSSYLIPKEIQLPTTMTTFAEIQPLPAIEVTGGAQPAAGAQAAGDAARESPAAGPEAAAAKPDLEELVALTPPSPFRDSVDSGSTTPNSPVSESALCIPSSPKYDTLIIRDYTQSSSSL

Experiment [3] deals with T1, Metabotropic glutamate receptor 5. Description: Effective concentration against metabotropic glutamate receptor 5 of human transfected into CHO cells. The class given is cell-based. The method, boiled down:
as §1
Target sequence in this assay (P41594 whole entry): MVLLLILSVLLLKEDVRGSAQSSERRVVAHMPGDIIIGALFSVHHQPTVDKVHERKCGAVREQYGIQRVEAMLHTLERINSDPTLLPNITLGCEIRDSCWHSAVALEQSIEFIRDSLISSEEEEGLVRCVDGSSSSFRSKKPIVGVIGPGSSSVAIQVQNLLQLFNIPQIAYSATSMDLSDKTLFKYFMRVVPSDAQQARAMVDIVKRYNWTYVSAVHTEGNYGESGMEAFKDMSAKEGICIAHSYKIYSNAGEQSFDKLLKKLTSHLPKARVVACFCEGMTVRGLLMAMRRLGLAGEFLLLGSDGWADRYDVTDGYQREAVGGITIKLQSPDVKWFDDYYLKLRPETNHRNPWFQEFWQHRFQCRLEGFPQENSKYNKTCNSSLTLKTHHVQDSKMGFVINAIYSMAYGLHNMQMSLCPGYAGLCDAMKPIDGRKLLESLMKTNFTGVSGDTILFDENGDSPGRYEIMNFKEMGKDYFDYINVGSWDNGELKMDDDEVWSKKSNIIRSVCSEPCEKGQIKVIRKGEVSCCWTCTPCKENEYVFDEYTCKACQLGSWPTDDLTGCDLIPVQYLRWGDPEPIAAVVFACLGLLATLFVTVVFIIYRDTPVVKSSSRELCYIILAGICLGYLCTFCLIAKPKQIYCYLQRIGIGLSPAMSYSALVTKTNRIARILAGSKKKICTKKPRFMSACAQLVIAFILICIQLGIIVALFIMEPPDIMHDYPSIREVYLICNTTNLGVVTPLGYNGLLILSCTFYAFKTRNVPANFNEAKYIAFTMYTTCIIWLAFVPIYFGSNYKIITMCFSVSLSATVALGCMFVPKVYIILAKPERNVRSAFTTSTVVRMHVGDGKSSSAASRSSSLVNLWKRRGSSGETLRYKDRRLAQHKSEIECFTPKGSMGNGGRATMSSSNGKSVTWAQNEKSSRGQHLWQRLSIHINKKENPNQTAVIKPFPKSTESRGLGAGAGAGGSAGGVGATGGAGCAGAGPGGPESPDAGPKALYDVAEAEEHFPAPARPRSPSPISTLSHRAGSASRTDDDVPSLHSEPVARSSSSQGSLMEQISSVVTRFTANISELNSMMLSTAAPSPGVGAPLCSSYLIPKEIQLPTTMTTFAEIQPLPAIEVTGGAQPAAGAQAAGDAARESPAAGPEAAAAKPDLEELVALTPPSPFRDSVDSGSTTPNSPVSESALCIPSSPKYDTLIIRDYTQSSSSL

Experiment [4] concerns the target Metabotropic glutamate receptor 5 (Rattus norvegicus, UniProt P31424). Description: Effective concentration against metabotropic glutamate receptor 5 of rat. The method, boiled down:
as §1

As usually defined, the EC50 is the concentration at which the effect is half-maximal.

Metabotropic glutamate receptor 5 (Rattus norvegicus, UniProt P31424), sequence (P31424 whole entry): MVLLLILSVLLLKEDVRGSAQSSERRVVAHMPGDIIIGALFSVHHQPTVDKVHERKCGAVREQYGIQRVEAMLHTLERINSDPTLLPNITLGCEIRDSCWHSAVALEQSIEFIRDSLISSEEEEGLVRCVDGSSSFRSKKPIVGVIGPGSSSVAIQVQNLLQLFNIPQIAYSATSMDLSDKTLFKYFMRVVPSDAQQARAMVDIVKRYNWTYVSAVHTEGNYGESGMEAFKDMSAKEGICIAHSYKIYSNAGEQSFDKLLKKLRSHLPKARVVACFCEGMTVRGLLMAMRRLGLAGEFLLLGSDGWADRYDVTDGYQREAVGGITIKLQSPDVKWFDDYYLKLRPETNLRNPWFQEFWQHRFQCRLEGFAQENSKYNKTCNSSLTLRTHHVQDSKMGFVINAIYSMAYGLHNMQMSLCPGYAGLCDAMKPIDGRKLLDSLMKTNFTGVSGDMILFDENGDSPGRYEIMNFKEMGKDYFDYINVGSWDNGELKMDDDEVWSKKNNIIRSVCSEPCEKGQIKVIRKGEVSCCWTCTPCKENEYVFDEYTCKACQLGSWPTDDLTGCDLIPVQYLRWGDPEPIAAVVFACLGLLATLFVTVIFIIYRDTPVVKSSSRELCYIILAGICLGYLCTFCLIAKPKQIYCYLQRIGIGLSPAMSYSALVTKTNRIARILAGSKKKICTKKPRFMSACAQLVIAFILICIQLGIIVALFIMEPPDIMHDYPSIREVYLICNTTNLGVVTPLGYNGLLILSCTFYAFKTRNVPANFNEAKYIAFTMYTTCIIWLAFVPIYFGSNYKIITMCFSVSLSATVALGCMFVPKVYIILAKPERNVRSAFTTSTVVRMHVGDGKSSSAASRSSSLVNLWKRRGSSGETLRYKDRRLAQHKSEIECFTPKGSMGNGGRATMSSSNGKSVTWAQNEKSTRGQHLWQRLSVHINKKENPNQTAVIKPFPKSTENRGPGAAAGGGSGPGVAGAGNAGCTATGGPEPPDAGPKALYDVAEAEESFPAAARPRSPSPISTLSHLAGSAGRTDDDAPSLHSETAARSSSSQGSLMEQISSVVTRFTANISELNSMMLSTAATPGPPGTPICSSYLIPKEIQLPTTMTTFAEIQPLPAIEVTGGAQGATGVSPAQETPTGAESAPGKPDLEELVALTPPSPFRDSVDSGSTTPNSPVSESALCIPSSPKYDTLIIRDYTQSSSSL
Metabotropic glutamate receptor 5 (Rattus norvegicus), sequence (P31424 21-1203 limits assumed): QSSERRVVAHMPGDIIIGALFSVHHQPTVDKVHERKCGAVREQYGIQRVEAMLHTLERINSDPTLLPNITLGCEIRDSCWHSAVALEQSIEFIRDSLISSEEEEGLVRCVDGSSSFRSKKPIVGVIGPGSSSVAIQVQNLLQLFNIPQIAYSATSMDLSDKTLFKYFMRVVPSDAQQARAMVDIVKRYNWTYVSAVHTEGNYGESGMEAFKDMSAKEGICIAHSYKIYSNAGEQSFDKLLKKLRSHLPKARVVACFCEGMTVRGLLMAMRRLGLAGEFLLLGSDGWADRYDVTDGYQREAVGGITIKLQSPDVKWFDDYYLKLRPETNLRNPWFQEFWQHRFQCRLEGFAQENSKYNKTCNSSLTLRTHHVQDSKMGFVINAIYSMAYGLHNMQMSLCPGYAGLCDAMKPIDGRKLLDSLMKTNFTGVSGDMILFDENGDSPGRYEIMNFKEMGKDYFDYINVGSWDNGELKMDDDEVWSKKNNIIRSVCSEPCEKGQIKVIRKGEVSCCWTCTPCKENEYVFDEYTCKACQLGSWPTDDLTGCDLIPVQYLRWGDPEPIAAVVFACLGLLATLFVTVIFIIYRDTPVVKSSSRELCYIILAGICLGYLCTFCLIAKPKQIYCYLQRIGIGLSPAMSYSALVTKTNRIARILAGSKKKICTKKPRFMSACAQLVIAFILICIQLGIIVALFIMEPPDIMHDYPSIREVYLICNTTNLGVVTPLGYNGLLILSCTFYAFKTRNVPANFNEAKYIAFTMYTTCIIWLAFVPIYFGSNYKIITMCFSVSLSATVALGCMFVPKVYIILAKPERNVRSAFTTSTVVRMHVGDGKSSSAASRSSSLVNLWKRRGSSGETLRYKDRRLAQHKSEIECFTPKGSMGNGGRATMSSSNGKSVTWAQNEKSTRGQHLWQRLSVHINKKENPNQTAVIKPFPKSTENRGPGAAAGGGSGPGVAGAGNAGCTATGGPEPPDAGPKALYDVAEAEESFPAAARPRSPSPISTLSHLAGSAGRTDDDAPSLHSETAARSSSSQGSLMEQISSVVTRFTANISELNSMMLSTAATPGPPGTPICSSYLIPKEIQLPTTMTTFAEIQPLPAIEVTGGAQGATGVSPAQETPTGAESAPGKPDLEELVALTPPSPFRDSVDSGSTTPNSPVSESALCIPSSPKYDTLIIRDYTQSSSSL

With `O=C(Nc1cc(-c2ccccc2)nn1-c1ccccc1)c1ccccc1`, the Potentiation in experiment [1] and in experiment [2] was 5 throughout. The concentration for a half-maximal effect (EC50) is 40 nM in experiment [3] and 300 nM in experiment [4].
As to `O=C(Nc1cc(-c2ccccc2)nn1-c1ccccc1)c1ccc(F)cc1`, the Potentiation was 8 in experiment [1] and 2.9 in experiment [2]. Also, the EC50 in experiment [3] is 30 nM; in experiment [4], 50 nM.
As to `Fc1cccc(/C=N/N=C/c2cccc(F)c2)c1`, the Potentiation in experiment [2] came to 3. Also, the half-maximal effective concentration (EC50) in experiment [3] came to 2.36 nM.
For the compound `O=C(Nc1cc(-c2ccccc2)nn1-c1ccccc1)c1ccc(F)c(F)c1`, the Potentiation in experiment [1] was found to be 6.4; in experiment [2] it was 2.6. Moreover, the EC50 was 10 nM in experiment [3] and 20 nM in experiment [4].
On the same counts, the results for `O=C(Nc1cc(-c2ccccc2)nn1-c1ccccc1)c1cnccn1` are 4.8, 4.3, 200 nM and 400 nM.
On the same counts, the results for `O=C(Nc1cc(-c2ccccc2)nn1-c1ccccc1)c1cccs1` are 5.3, 2.9, 200 nM and 400 nM.
For the compound `O=C(Nc1cc(-c2ccccc2)nn1-c1ccccc1)c1ccc(Cl)cc1`, the Potentiation in experiment [1] is 4.9; in experiment [2] it was 5. Besides, the concentration giving a half-maximal response (EC50) in experiment [3] turned out to be 20 nM; in experiment [4], 100 nM.
`O=C(Nc1cc(-c2ccccc2)nn1-c1ccccc1)c1ccccc1F`: the Potentiation in experiment [1] stood at 6.3; in experiment [2], 6.4. The concentration for a half-maximal effect (EC50) is 75 nM in experiment [3] and 100 nM in experiment [4].
Consider `N#Cc1cccc(C(=O)Nc2cc(-c3ccccc3)nn2-c2ccccc2)c1`, for which the values for the Potentiation in experiment [1] and in experiment [2] were 4.3 and 4, respectively.
With `O=C(Nc1cc(-c2ccccc2)nn1-c1ccccc1)c1ccsc1`, the Potentiation was determined as 3.7 in experiment [1] and 2.5 in experiment [2]. The results for the EC50 in experiment [3] and in experiment [4] were 1800 nM and 2900 nM, respectively.
On the same counts, the results for `Cc1ccc(C(=O)Nc2cc(-c3ccccc3)nn2-c2ccccc2)cc1` are 10.9, 9, 30 nM and 40 nM.
With `O=C(Nc1ccc(Br)cc1CN1C(=O)c2ccccc2C1=O)c1ccccn1`, in experiment [2], the Potentiation worked out at 6. This compound showed a concentration for a half-maximal effect (EC50) in experiment [3] of 740 nM.
Take `O=C(Nc1cc(-c2ccccc2)nn1-c1ccccc1)c1ccccc1Cl`: the Potentiation in experiment [2] was 3.7. In addition, the EC50 in experiment [3] came out at 2500 nM.
As for `O=C(Nc1cc(-c2ccccc2)nn1-c1ccccc1)c1cccc(F)c1`, the Potentiation in experiment [1] is 7.7; in experiment [2] it was 2.6. For the same compound, the EC50 in experiment [3] stood at 20 nM; in experiment [4], 65 nM.
Take `Cc1ccccc1C(=O)Nc1cc(-c2ccccc2)nn1-c1ccccc1`: the Potentiation in experiment [2] came to 0.9. Also, the EC50 in experiment [3] is above 10000 nM.
Take `Cc1cccc(C(=O)Nc2cc(-c3ccccc3)nn2-c2ccccc2)c1`: the figures for the Potentiation in experiment [1] and in experiment [2] were 9.4 and 9, respectively. Also, the results for the EC50 in experiment [3] and in experiment [4] were 90 nM and 100 nM, respectively.
On the same counts, the results for `O=C(Nc1cc(-c2ccccc2)nn1-c1ccccc1)c1ccccc1O` are 0.9, 0.9, above 10000 nM and above 10000 nM.
Turning to `O=C(Nc1ccc(Cl)cc1CN1C(=O)c2ccccc2C1=O)c1ccccc1O`, in experiment [2], the Potentiation was found to be 7.
With `O=C(Nc1cc(-c2ccccc2)nn1-c1ccccc1)c1ccccn1`, the Potentiation in experiment [1] was found to be 8; in experiment [2] it was 3.6. Moreover, the concentration giving a half-maximal response (EC50) in experiment [3] worked out at 290 nM; in experiment [4] it was 585 nM.
In the case of `O=C(Nc1cc(-c2ccccc2)nn1-c1ccccc1)c1ccc(C(F)(F)F)cc1`, the Potentiation in experiment [1] came out at 6.8; in experiment [2], 5.2. The values for the EC50 in experiment [3] and in experiment [4] were 19 nM and 20 nM, respectively.
On to `O=C(Nc1cc(-c2ccccc2)nn1-c1ccccc1)c1cccc(Cl)c1`, for which the Potentiation was 3.3 in experiment [1] and 5.4 in experiment [2]. In addition, the results for the 50% effective concentration (EC50) in experiment [3] and in experiment [4] were 40 nM and 200 nM, respectively.
For `O=C(Nc1ccc(Cl)cc1CN1C(=O)c2ccccc2C1=O)c1ccccn1`, the Potentiation in experiment [2] worked out at 7. It took 245 nM to reach a half-maximal effect in experiment [3] (EC50).
